Source: ChEMBL document CHEMBL1127345, “Synthesis, binding properties, and 18F labeling of fluorocarazolol, a high-affinity beta-adrenergic receptor antagonist” (J Med Chem, 1994)

Key:
Mus musculus [1] = experiment: The in vivo tissue distribution of mouse brain without Propranolol preadministration in 10 min, value was fractional dose per fractional body weight of the organ
Mus musculus [2] = experiment: The in vivo tissue distribution of mouse kidney without Propranolol preadministration in 40 min, value was fractional dose per fractional body weight of the organ
Mus musculus [3] = experiment: The in vivo tissue distribution of mouse blood without Propranolol preadministration in 20 min, value was fractional dose per fractional body weight of the organ
Mus musculus [4] = experiment: The in vivo tissue distribution of mouse blood with Propranolol administration after 40 min, value was fractional dose per fractional body weight of the organ; assay type: ADME, organism-based
How it was run: (§1)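 Male CF-1 mice (25–30 g), anesthetised with 2 mg sodium pentobarbital ip 30 min before tracer. Where blocked, propranolol iv via tail vein (0.1 mL of […]; […]) about 30 min before tracer. Tracer given by tail vein, 0.1 mL at 1–2 mCi/mL. Mice killed by cervical dislocation at set times, organs weighed and counted. %ID/g × body weight/100 gives unitless uptake. Heart, brain, blood, lung, kidney, liver and bone n=5; average ± SD.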

Mus musculus [5] = experiment: The in vivo tissue distribution of mouse heart with Propranolol administration after 60 min, value was fractional dose per fractional body weight of the organ; assay type: ADME, organism-based; conditions: 1 h
How it was run: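 Male CF-1 mice, 25–30 g, anesthetized with 2 mg sodium pentobarbital ip. Propranolol pretreatment was 0.1 mL of 1 mg/mL iv by tail vein. About 30 min later, 0.1 mL of 1–2 mCi/mL [18F]tracer was given by tail vein. Mice were killed by cervical dislocation at set times. Organs were weighed and counted against weighed dose standards. %ID/g × body weight/100 gave fractional dose per fractional body weight. Blood and heart n=5.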

Mus musculus [6] = experiment: The in vivo tissue distribution of mouse lung with Propranolol administration after 60 min, value was fractional dose per fractional body weight of the organ; assay type: ADME, organism-based; conditions: 1 h
How it was run: as §1

Mus musculus [7] = experiment: The in vivo tissue distribution of mouse blood with Propranolol preadministration in 120 min, value was fractional dose per fractional body weight of the organ; assay type: ADME, organism-based; conditions: 2 h
How it was run: (§2)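 Male CF-1 mice (25–30 g) anaesthetised with 2 mg sodium pentobarbital ip; blocked group given 0.1 mL of […] propranolol iv via tail vein (200 μg, 6.6 mg/kg), tracer 30 min later. 0.1 mL of 1–2 mCi/mL [18F]-labelled enantiomer iv via tail vein; killed by cervical dislocation, organs weighed and counted against weighed standards. %ID/g × body weight/100 gives unitless uptake; five mice per point (heart, blood, lung, kidney, liver, bone); mean ± SD.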

Mus musculus [8] = experiment: The in vivo tissue distribution of mouse liver without Propranolol preadministration in 40 min, value was fractional dose per fractional body weight of the organ
Mus musculus [9] = experiment: The in vivo tissue distribution of mouse brain with Propranolol administration after 60 min, value was fractional dose per fractional body weight of the organ; assay type: ADME, organism-based; conditions: 1 h
How it was run: as §1

Mus musculus [10] = experiment: The in vivo tissue distribution of mouse liver without Propranolol preadministration in 60 min, value was fractional dose per fractional body weight of the organ; conditions: 1 h
Mus musculus [11] = experiment: The in vivo tissue distribution of mouse brain without Propranolol preadministration in 120 min, value was fractional dose per fractional body weight of the organ; conditions: 2 h
Mus musculus [12] = experiment: The in vivo tissue distribution of mouse brain without Propranolol preadministration in 40 min, value was fractional dose per fractional body weight of the organ
Mus musculus [13] = experiment: The in vivo tissue distribution of mouse liver with Propranolol administration after 20 min, value was fractional dose per fractional body weight of the organ; assay type: ADME, organism-based
How it was run: (§3)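 Male CF-1 mice (25–30 g), given 2 mg sodium pentobarbital ip 30 min before tracer. Blocked groups received propranolol iv by tail vein, 0.1 mL of 1 mg/mL. About 30 min later, 0.1 mL of [18F]tracer (1–2 mCi/mL) was injected by tail vein. Mice were killed by cervical dislocation at set times, and organs were weighed and counted. Uptake is %ID/g × body weight/100, average ± SD; n=5 for heart, brain, blood, lung, kidney, liver and bone.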

Mus musculus [14] = experiment: The in vivo tissue distribution of mouse brain with Propranolol administration after 120 min, value was fractional dose per fractional body weight of the organ; assay type: ADME, organism-based; conditions: 2 h
How it was run: as §3

Mus musculus [15] = experiment: The in vivo tissue distribution of mouse blood with Propranolol administration after 60 min, value was fractional dose per fractional body weight of the organ; assay type: ADME, organism-based; conditions: 1 h
How it was run: as §1

Mus musculus [16] = experiment: The in vivo tissue distribution of mouse bone with Propranolol administration after 20 min, value was fractional dose per fractional body weight of the organ; assay type: ADME, organism-based, Bone element
How it was run: as §2

Mus musculus [17] = experiment: The in vivo tissue distribution of mouse kidney without Propranolol preadministration in 20 min, value was fractional dose per fractional body weight of the organ
Mus musculus [18] = experiment: The in vivo tissue distribution of mouse liver without Propranolol preadministration in 20 min, value was fractional dose per fractional body weight of the organ
Mus musculus [19] = experiment: The in vivo tissue distribution of mouse lung without Propranolol preadministration in 60 min, value was fractional dose per fractional body weight of the organ; conditions: 1 h
Mus musculus [20] = experiment: The in vivo tissue distribution of mouse lung without Propranolol preadministration in 90 min, value was fractional dose per fractional body weight of the organ; conditions: 1.5 h
Mus musculus [21] = experiment: The in vivo tissue distribution of mouse heart without Propranolol preadministration in 60 min, value was fractional dose per fractional body weight of the organ; conditions: 1 h
Mus musculus [22] = experiment: The in vivo tissue distribution of mouse lung with Propranolol administration after 90 min, value was fractional dose per fractional body weight of the organ; assay type: ADME, organism-based; conditions: 1.5 h
How it was run: as §2

Mus musculus [23] = experiment: The in vivo tissue distribution of mouse blood with Propranolol administration after 180 min, value was fractional dose per fractional body weight of the organ; assay type: ADME, organism-based; conditions: 3 h
How it was run: as §3

Mus musculus [24] = experiment: The in vivo tissue distribution of mouse brain without Propranolol preadministration in 20 min, value was fractional dose per fractional body weight of the organ
Mus musculus [25] = experiment: The in vivo tissue distribution of mouse brain with Propranolol administration after 40 min, value was fractional dose per fractional body weight of the organ; assay type: ADME, organism-based
How it was run: as §1

Mus musculus [26] = experiment: The in vivo tissue distribution of mouse bone without Propranolol preadministration in 180 min, value was fractional dose per fractional body weight of the organ; conditions: 3 h
Mus musculus [27] = experiment: The in vivo tissue distribution of mouse liver with Propranolol preadministration in 120 min, value was fractional dose per fractional body weight of the organ; assay type: ADME, organism-based; conditions: 2 h
How it was run: as §1

Mus musculus [28] = experiment: The in vivo tissue distribution of mouse bone with Propranolol preadministration in 90 min, value was fractional dose per fractional body weight of the organ; assay type: ADME, organism-based, Bone element; conditions: 1.5 h
How it was run: as §2

Mus musculus [29] = experiment: The in vivo tissue distribution of mouse bone with Propranolol administration after 90 min, value was fractional dose per fractional body weight of the organ; assay type: ADME, organism-based, Bone element; conditions: 1.5 h
How it was run: as §1

| Structure (SMILES) | Dose/organ (Mus musculus [1]) | Dose/organ (Mus musculus [2]) | Dose/organ (Mus musculus [3]) | Dose/organ (Mus musculus [4]) | Dose/organ (Mus musculus [5]) | Dose/organ (Mus musculus [6]) | Dose/organ (Mus musculus [7]) | Dose/organ (Mus musculus [8]) | Dose/organ (Mus musculus [9]) | Dose/organ (Mus musculus [10]) | Dose/organ (Mus musculus [11]) | Dose/organ (Mus musculus [12]) | Dose/organ (Mus musculus [13]) | Dose/organ (Mus musculus [14]) | Dose/organ (Mus musculus [15]) | Dose/organ (Mus musculus [16]) | Dose/organ (Mus musculus [17]) | Dose/organ (Mus musculus [18]) | Dose/organ (Mus musculus [19]) | Dose/organ (Mus musculus [20]) | other results |
| --- | --- | --- | --- | --- | --- | --- | --- | --- | --- | --- | --- | --- | --- | --- | --- | --- | --- | --- | --- | --- | --- |
| CC(C[18F])NC[C@@H](O)COc1cccc2[nH]c3ccccc3c12 (stereo partly drawn) | 0.82 | 3.3 | 0.75 | 0.57 | 0.57 | 1.23 | 0.24 | 3 | 0.62 | 2.56 | 0.2 | 0.73 | 3 | 0.12 | 0.63 | 0.77 | 4.8 | 4 | 2.39 | 1.55 | Dose/organ (Mus musculus [21]): 0.56; Dose/organ (Mus musculus [22]): 1.03; Dose/organ (Mus musculus [23]): 0.09; Dose/organ (Mus musculus [24]): 0.66; Dose/organ (Mus musculus [25]): 0.9; Dose/organ (Mus musculus [26]): 1.25; Dose/organ (Mus musculus [27]): 0.94; Dose/organ (Mus musculus [28]): 1; Dose/organ (Mus musculus [29]): 1.57 |
| CC(C[18F])NC[C@H](O)COc1cccc2[nH]c3ccccc3c12 (stereo partly drawn) | 1.18 | 2.01 | 0.71 | 0.35 | 0.29 | 1.1 | 0.52 | 1.7 | 0.25 | 1.32 | 0.64 | 1.09 | 1.85 | 0.11 | 0.25 | 0.86 | 2.89 | 2.54 | 5.34 | 5.88 | Dose/organ (Mus musculus [21]): 0.61; Dose/organ (Mus musculus [22]): 1.06; Dose/organ (Mus musculus [23]): 0.15; Dose/organ (Mus musculus [24]): 0.95; Dose/organ (Mus musculus [25]): 0.64; Dose/organ (Mus musculus [26]): 1.9; Dose/organ (Mus musculus [27]): 0.96; Dose/organ (Mus musculus [28]): 1.13; Dose/organ (Mus musculus [29]): 0.72 |
